Measured values taken from ChEMBL document CHEMBL1909567, “Synthesis and structure-activity relationship studies in translocator protein ligands based on a pyrazolo[3,4-b]quinoline scaffold” (J Med Chem, 2011).

Assays:
[1] = target: Translocator protein (Rattus norvegicus, UniProt P16257); assay: Displacement of [3H]PK11195 from TSPO in Sprague-Dawley rat brain homogenates after 90 mins by liquid scintillation spectrometry; assay type: tissue-based
[2] = tested on: Mus musculus; assay: Antianxiety activity in mouse assessed as increase in time spent in illuminated area at 1 mg/kg, po by light/dark box test (reference value: 116.4 +/- 7.5 sec); assay type: functional
Outline: (§1)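 Male mice, housed 15 per cage, placed in the test room 24 h before testing for acclimatization. Drugs were given po in 1% carboxymethylcellulose at 10 mL/kg, 30 min before the light/dark box test. Time spent in the light box (s) was recorded. Values are mean ± SEM of at least 8 mice per group. ANOVA with Fisher's PLSD was used against vehicle.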

[3] = tested on: Mus musculus; assay: Antianxiety activity in mouse assessed as increase in time spent in illuminated area at 3 mg/kg, po after 30 mins by light/dark box test (reference value: 116.4 +/- 7.5 sec); assay type: functional; outline: as §1
[4] = tested on: Mus musculus; assay: Antianxiety activity in mouse assessed as increase in time spent in illuminated area at 10 mg/kg, po after 30 mins by light/dark box test (reference value: 116.4 +/- 7.5 sec); assay type: functional; outline: as §1
[5] = tested on: Mus musculus; assay: Antianxiety activity in mouse assessed as increase in time spent in illuminated area at 30 mg/kg, po after 30 mins by light/dark box test (reference value: 116.4 +/- 7.5 sec); assay type: functional; outline: as §1
[6] = tested on: Rattus norvegicus; assay: Antinociceptive activity in rat peripheral mononeuropathy model assessed as decrease in left paw pressure at 5 mg/kg, po after 15 mins by analgesimetry (reference value: 63.5 +/- 2.8 g); assay type: functional
[7] = tested on: Rattus norvegicus; assay: Antinociceptive activity in rat peripheral mononeuropathy model assessed as decrease in left paw pressure at 5 mg/kg, po after 30 mins by analgesimetry (reference value: 59.65 +/- 2.6 g); assay type: functional
[8] = tested on: Rattus norvegicus; assay: Antinociceptive activity in rat peripheral mononeuropathy model assessed as decrease in left paw pressure at 5 mg/kg, po after 45 mins by analgesimetry (reference value: 63.0 +/- 2.4 g); assay type: functional
[9] = tested on: Rattus norvegicus; assay: Antinociceptive activity in rat peripheral mononeuropathy model assessed as decrease in left paw pressure at 50 mg/kg, po after 15 mins by analgesimetry (reference value: 63.5 +/- 2.8 g); assay type: functional
[10] = tested on: Rattus norvegicus; assay: Antinociceptive activity in rat peripheral mononeuropathy model assessed as decrease in left paw pressure at 50 mg/kg, po after 30 mins by analgesimetry (reference value: 59.65 +/- 2.6 g); assay type: functional
[11] = tested on: Rattus norvegicus; assay: Antinociceptive activity in rat peripheral mononeuropathy model assessed as decrease in left paw pressure at 50 mg/kg, po after 45 mins by analgesimetry (reference value: 63.0 +/- 2.4 g); assay type: functional
[12] = tested on: Rattus norvegicus; assay: Antinociceptive activity in rat peripheral mononeuropathy model assessed as decrease in right paw pressure at 5 mg/kg, po after 15 mins by analgesimetry (reference value: 34.8 +/- 3.7 g); assay type: functional
[13] = tested on: Rattus norvegicus; assay: Antinociceptive activity in rat peripheral mononeuropathy model assessed as decrease in right paw pressure at 5 mg/kg, po after 30 mins by analgesimetry (reference value: 31.3 +/- 2.8 g); assay type: functional
[14] = tested on: Rattus norvegicus; assay: Antinociceptive activity in rat peripheral mononeuropathy model assessed as decrease in right paw pressure at 5 mg/kg, po after 45 mins by analgesimetry (reference value: 32.9 +/- 2.6 g); assay type: functional
[15] = tested on: Rattus norvegicus; assay: Antinociceptive activity in rat peripheral mononeuropathy model assessed as decrease in right paw pressure at 50 mg/kg, po after 15 mins by analgesimetry (reference value: 34.8 +/- 3.7 g); assay type: functional
[16] = tested on: Rattus norvegicus; assay: Antinociceptive activity in rat peripheral mononeuropathy model assessed as decrease in right paw pressure at 50 mg/kg, po after 30 mins by analgesimetry (reference value: 31.3 +/- 2.8 g); assay type: functional
[17] = tested on: Rattus norvegicus; assay: Antinociceptive activity in rat peripheral mononeuropathy model assessed as decrease in right paw pressure at 50 mg/kg, po after 45 mins by analgesimetry (reference value: 32.9 +/- 2.6 g); assay type: functional

Chain of Translocator protein (P16257 whole entry, looked up): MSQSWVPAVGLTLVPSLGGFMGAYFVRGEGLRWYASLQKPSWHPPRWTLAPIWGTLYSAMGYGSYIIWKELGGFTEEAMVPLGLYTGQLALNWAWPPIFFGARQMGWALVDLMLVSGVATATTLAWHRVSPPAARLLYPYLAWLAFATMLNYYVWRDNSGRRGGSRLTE

`CCN(Cc1ccccc1)C(=O)Cn1c2nc3ccccc3c(C)c2c(=O)n1-c1ccccc1` was tested, and the IC50 [1] was 220 nM.

`CN1C(=O)CN=C(c2ccccc2)c2cc(Cl)ccc21` [DIAZEPAM] showed a Time [2] of 171.63 s.

For `CCCCN(C)C(=O)Cn1c2nc3ccccc3c(C)c2c(=O)n1-c1ccc(F)cc1`, the IC50 [1] was 110 nM.

In the case of `Cc1c2ccccc2nc2c1c(=O)n(-c1ccccc1)n2CC(=O)N(C)c1ccc(Cl)cc1`, the IC50 [1] is reported as 1.8 nM, the Time [3] is reported as 103.8 s and the Time [4] is reported as 112.3 s. It also gave a Time [5] of 107.6 s, an Activity [6] of 57.8 g and an Activity [7] of 63.6 g. For the same molecule, the Activity [8] was 61.4 g, the Activity [9] was 61 g and the Activity [10] was 58 g. For the same molecule, the Activity [11] was 59 g, the Activity [12] was 39.2 g and the Activity [13] was 35.9 g. The Activity [14] was 33.4 g, the Activity [15] was 48.1 g and the Activity [16] was 44 g. The Activity [17] was 37 g.

`COc1ccc(N(C)C(=O)Cn2c3nc4ccccc4c(C)c3c(=O)n2-c2ccccc2)cc1` was tested, and the IC50 [1] was 17 nM.

Work on `Cc1c2ccccc2nc2c1c(=O)n(-c1ccccc1)n2CC(=O)N(Cc1ccccc1)Cc1ccccc1` yielded an IC50 [1] of 3460 nM.

Work on `Cc1c2ccccc2nc2c1c(=O)n(-c1ccccc1)n2CC(=O)N(C)c1ccccc1` yielded an IC50 [1] of 117 nM.

Work on `Cc1c2c(=O)n(-c3ccc(F)cc3)nc-2n(CC(=O)N(C)c2ccc(Cl)cc2)c2ccccc12` yielded an IC50 [1] of 0.28 nM.

Work on `Cc1c2ccccc2nc2c1c(=O)n(-c1ccccc1)n2CC(=O)N(C)Cc1ccccc1` yielded an IC50 [1] of 881 nM.

`CCCN(CCC)C(=O)Cn1c2nc3ccccc3c(C)c2c(=O)n1-c1ccc(Cl)cc1` showed an IC50 [1] of 90 nM.

In the case of `CCCCN(C)C(=O)Cn1c2nn(-c3ccc(F)cc3)c(=O)c-2c(C)c2ccccc21`, the IC50 [1] is reported as 0.13 nM.

Work on `CCCCN(CCCC)C(=O)Cn1c2nn(-c3ccccc3)c(=O)c-2c(C)c2ccccc21` yielded an IC50 [1] of 0.34 nM.

`Cc1c2ccccc2nc2c1c(=O)n(-c1ccccc1)n2CC(=O)N(C(C)C)C(C)C` showed an IC50 [1] of 1390 nM.

`Cc1c2c(=O)n(-c3ccccc3)nc-2n(CC(=O)N(C)c2ccc(Cl)cc2)c2ccccc12` was tested, and the IC50 [1] was 0.13 nM.

`CCN(Cc1ccccc1)C(=O)Cn1c(=O)n(C)c2cnc(-c3ccccc3)nc21` gave a Time [3] of 137.3 s, a Time [4] of 162.3 s and a Time [2] of 110.8 s.

Molecule `CCCCN(CCCC)C(=O)Cn1c2nc3ccccc3c(C)c2c(=O)n1-c1ccccc1` has an IC50 [1] of 152 nM.

`Cc1c2ccccc2nc2c1c(=O)n(-c1ccc(Cl)cc1)n2CC(=O)N(C)c1ccc(Cl)cc1` was tested, and the IC50 [1] was 16 nM, the Time [3] was 135.2 s and the Time [4] was 169 s. The Time [2] was 108.9 s, the Activity [6] was 61.4 g and the Activity [7] was 58.4 g. It also gave an Activity [8] of 63.8 g, an Activity [9] of 62.2 g and an Activity [10] of 61.8 g. It also gave an Activity [11] of 64.8 g, an Activity [12] of 44.8 g and an Activity [13] of 35.8 g. The Activity [14] was 32.7 g, the Activity [15] was 56.3 g and the Activity [16] was 49.4 g. For the same molecule, the Activity [17] was 42.5 g.

With `CCCCN(C)C(=O)Cn1c2nc3ccccc3c(C)c2c(=O)n1-c1ccccc1` the IC50 [1] was 65 nM.

`Cc1c2ccccc2nc2c1c(=O)n(-c1ccccc1)n2CC(=O)N(Cc1ccccc1)C(C)C` showed an IC50 [1] of 304 nM.

`CCCCN(Cc1ccccc1)C(=O)Cn1c2nc3ccccc3c(C)c2c(=O)n1-c1ccccc1` showed an IC50 [1] of 697 nM.

`CCCN(CCC)C(=O)Cn1c2nc3ccccc3c(C)c2c(=O)n1-c1ccccc1` was tested, and the IC50 [1] was 90 nM.

`CCN(CC)C(=O)Cn1c2nc3ccccc3c(C)c2c(=O)n1-c1ccccc1` was tested, and the IC50 [1] was 180 nM.

`CCCN(CCC)C(=O)Cn1c2nc3ccccc3c(C)c2c(=O)n1-c1ccc(F)cc1` was tested, and the IC50 [1] was 87 nM.

For `CCN(CC)C(=O)Cn1c2nc3ccccc3c(C)c2c(=O)n1-c1ccc(F)cc1`, the IC50 [1] was 2270 nM.

With `CCCCN(C)C(=O)Cn1c2nn(-c3ccccc3)c(=O)c-2c(C)c2ccccc21` the IC50 [1] was 0.14 nM, the Time [3] was 117.4 s and the Time [4] was 151.5 s. The Time [2] was 103.7 s.

For `CCCCN(C)C(=O)Cn1c2nc3ccccc3c(C)c2c(=O)n1-c1ccc(Cl)cc1`, the IC50 [1] was 144 nM.

`Cc1c2ccccc2nc2c1c(=O)n(-c1ccc(F)cc1)n2CC(=O)N(C)c1ccc(Cl)cc1` gave an IC50 [1] of 6.8 nM, a Time [3] of 106.8 s and a Time [4] of 117.5 s. The Time [5] was 111.3 s, the Activity [6] was 58.7 g and the Activity [7] was 57.7 g. The Activity [8] was 64.1 g, the Activity [9] was 60.7 g and the Activity [10] was 59.3 g. The Activity [11] was 63.1 g, the Activity [12] was 35.6 g and the Activity [13] was 36.4 g. The Activity [14] was 36.3 g, the Activity [15] was 49.4 g and the Activity [16] was 47.2 g. The Activity [17] was 36.3 g.

With `CCN(CC)C(=O)Cn1c2nn(-c3ccccc3)c(=O)c-2c(C)c2ccccc21` the IC50 [1] was 0.83 nM.
